pIC50: −log10 of the molar value. The source made the active and inactive calls. The calls are words filed in the database; no cut-off is given here.
Key:
[1] = molecular target: Voltage-dependent calcium channel alpha2delta subunit (Sus scrofa, UniProt O77773); assay: Displacement of [3H]gabapentin from calcium channel alpha2delta in pig cerebral cortex membrane after 30 mins; format: cell membranes
[2] = tested on: Rattus norvegicus; assay: Antihyperalgesic effect in carrageenan-induced rat inflammatory pain model assessed as reversal of hyperalgesia at 30 mg/kg, po; format: functional, organism-based; design: dose 30 mg/kg
How it was run: (§1)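 Rats received intraplantar carrageenan in the paw, and thermal hyperalgesia was allowed to form over 2 h, to a paw-withdrawal latency of 2.5 s. Test compound was then given orally. Reversal of hyperalgesia was read as the time to paw withdrawal.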

[3] = tested on: Rattus norvegicus; assay: Analgesic activity in po dosed rat assessed as increase in number shocks received for 10 mins; format: functional; conditions: read-out: MED
How it was run: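 Vogel conflict model: rats were dosed orally at different doses, then placed in a cage with a drinking tube that delivered a shock at each drink. The mean number of shocks per rat was counted over 10 min. The minimum effective dose was taken from significance versus vehicle (P <0.05).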

[4] = tested on: Rattus norvegicus; assay: Antihyperalgesic effect in carrageenan-induced rat inflammatory pain model assessed as reversal of hyperalgesia at 1 to 30 mg/kg, po; format: functional, organism-based; how it was run: as §1
[5] = tested on: Rattus norvegicus; assay: Antihyperalgesic effect in carrageenan-induced intrathecal dosed rat inflammatory pain model assessed as reversal of hyperalgesia; format: functional, organism-based

Chain of Voltage-dependent calcium channel alpha2delta subunit (O77773 whole entry): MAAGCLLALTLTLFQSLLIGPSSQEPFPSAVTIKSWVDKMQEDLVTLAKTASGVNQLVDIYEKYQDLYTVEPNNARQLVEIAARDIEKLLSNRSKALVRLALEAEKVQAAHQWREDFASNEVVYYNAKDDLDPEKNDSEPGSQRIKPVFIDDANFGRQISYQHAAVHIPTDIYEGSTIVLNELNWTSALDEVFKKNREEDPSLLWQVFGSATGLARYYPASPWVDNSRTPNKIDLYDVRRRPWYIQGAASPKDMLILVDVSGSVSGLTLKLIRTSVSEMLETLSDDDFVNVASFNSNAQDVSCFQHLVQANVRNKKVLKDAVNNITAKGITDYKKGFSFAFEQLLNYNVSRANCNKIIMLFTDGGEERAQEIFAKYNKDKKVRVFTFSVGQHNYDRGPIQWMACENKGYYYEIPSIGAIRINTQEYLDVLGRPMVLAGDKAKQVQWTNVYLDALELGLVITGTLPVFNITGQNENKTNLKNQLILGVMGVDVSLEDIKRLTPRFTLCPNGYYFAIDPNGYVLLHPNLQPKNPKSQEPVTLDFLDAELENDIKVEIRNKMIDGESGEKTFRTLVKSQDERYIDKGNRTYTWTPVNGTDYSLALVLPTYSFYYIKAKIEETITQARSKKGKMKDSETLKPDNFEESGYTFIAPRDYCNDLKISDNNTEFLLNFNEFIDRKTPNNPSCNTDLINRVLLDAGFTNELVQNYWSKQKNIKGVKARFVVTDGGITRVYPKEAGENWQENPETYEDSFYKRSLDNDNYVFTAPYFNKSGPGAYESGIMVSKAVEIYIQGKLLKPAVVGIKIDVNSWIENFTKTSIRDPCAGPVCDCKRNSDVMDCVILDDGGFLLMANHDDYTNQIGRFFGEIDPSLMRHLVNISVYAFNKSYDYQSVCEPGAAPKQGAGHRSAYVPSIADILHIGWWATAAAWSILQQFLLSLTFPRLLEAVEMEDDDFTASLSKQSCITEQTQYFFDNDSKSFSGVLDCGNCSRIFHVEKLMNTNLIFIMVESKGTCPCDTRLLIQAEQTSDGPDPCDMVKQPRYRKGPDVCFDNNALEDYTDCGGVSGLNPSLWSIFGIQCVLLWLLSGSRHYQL

| Compound | pIC50 [1] | other results |
| --- | --- | --- |
| CC[C@@H]1CCC(CN)(CC(=O)O)C1 (stereo not given in full) | 7.28 | – |
| C[C@@H]1CCC(CN)(CC(=O)O)C1 (stereo not given in full) | 7.06 | – |
| CC[C@H]1CCC(CN)(CC(=O)O)C1 (stereo not given in full) | 6.15 | – |
| CC1(C)CCC(CN)(CC(=O)O)C1 (stereo not given) | 5.50 | – |
| C[C@@H]1CC[C@@](CN)(CC(=O)O)C1 | 7.15 | Activity [2]: Active; minimal effective dose [3]: 30 mg/kg |
| C[C@@H]1CC[C@](CN)(CC(=O)O)C1 | 7.52 | minimal effective dose [3]: 3 mg/kg; Activity [4]: inactive; Activity [5]: Active |
| CCC[C@@H]1CCC(CN)(CC(=O)O)C1 (stereo not given in full) | 7.54 | – |
| CC1CCC(CN)(CC(=O)O)C1 (mixture of isomers) | 7.09 | – |
| CC(C)(C)C1CCC(CN)(CC(=O)O)C1 (mixture of isomers) | < 5.00 | – |
| CCCC1CCC(CN)(CC(=O)O)C1 (mixture of isomers) | 7.16 | – |
| CC(C)CC1CCC(CN)(CC(=O)O)C1 (mixture of isomers) | 6.12 | – |
| CCC1CCC(CN)(CC(=O)O)C1 (mixture of isomers) | 7.26 | – |
| CCCCC1CCC(CN)(CC(=O)O)C1 (mixture of isomers) | 6.16 | – |
| NCC1(CC(=O)O)CCC(c2ccccc2)C1 (mixture of isomers) | 5.30 | – |
| NCC1(CC(=O)O)CCC(Cc2ccccc2)C1 (mixture of isomers) | 5.03 | – |
| NCC1(CC(=O)O)CCC(CCc2ccccc2)C1 (mixture of isomers) | 5.21 | – |
| CCC[C@H]1CCC(CN)(CC(=O)O)C1 (single isomer, unassigned) | 5.92 | – |
| C[C@H]1CCC(CN)(CC(=O)O)C1 (single isomer, unassigned) | 5.89 | – |
| NCC1(CC(=O)O)CCCC1 [GABABUTIN] | 6.38 | – |
| CC(C)C[C@H](CN)CC(=O)O [PREGABALIN] | – | minimal effective dose [3]: 10 mg/kg |

— ChEMBL document CHEMBL1153100, “Synthesis and in vivo evaluation of 3-substituted gababutins” (Bioorg Med Chem Lett, 2010)
